In ChEMBL document CHEMBL3400013, “Synthesis and biological activity evaluation of hydrazone derivatives based on a Tröger's base skeleton” (Bioorg Med Chem, 2015):
pIC50: −log10 of the molar value. Calls of active or inactive are those of the source. The rule behind the calls is not given here.

Experiments:
[1] = system: Nucleic Acid; assay: Binding affinity to DNA (unknown origin) assessed as DNA intercalation by UV-visible spectrophotometry in presence of Fe3+; type: nucleic-acid assay
[2] = system: Nucleic Acid; assay: Binding affinity to DNA (unknown origin) assessed as DNA intercalation by UV-visible spectrophotometry in presence of Ni2+; type: nucleic-acid assay
[3] = system: Nucleic Acid; assay: Binding affinity to DNA (unknown origin) assessed as DNA intercalation by UV-visible spectrophotometry in presence of Zn2+; type: nucleic-acid assay
[4] = system: BJ; assay: Selectivity index, ratio of IC50 for human BJ cells to IC50 for human CEM-DNR cells; type: functional
[5] = system: BJ; assay: Selectivity index, ratio of IC50 for human BJ cells to IC50 for human K562 cells; type: functional
[6] = system: A549; assay: Selectivity index, ratio of IC50 for human BJ cells to IC50 for human A549 cells; type: functional
[7] = system: A549; assay: Selectivity index, ratio of IC50 for human MRC5 cells to IC50 for human A549 cells; type: functional
[8] = system: HCT-116; assay: Selectivity index, ratio of IC50 for human MRC5 cells to IC50 for human HCT116 cells; type: functional
[9] = system: BJ; assay: Selectivity index, ratio of IC50 for human BJ cells to IC50 for human p53-/- HCT116 cells; type: functional
[10] = system: CCRF-CEM; assay: Cytostatic activity against human CCRF-CEM cells after 72 hrs by MTT assay; type: functional, cell-based
Outline: (§1)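 Cells were seeded at 25,000–30,000 per well and pre-incubated for 24 h at 37°C in 5% CO2. Four-fold compound dilutions were added in duplicate and incubated for 72 h. MTT was added for 1–4 h, and formazan was dissolved in 10% aq SDS (pH 5.5) overnight at 37°C. OD was read at 540 nm. IC50 came from dose-response curves, mean ± SD of eight independent experiments.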

[11] = Cytostatic activity against human CEM-DNR cells after 72 hrs by MTT assay; type: functional, cell-based; outline: as §1
[12] = Cytostatic activity against human K562-TAX cells after 72 hrs by MTT assay; type: functional, cell-based; outline: as §1
[13] = system: A549; assay: Cytostatic activity against human A549 cells after 72 hrs by MTT assay; type: functional, cell-based; settings: A549, 72 h; outline: as §1
[14] = Cytostatic activity against human HCT116 cells after 72 hrs by MTT assay; type: functional, cell-based; settings: HCT-116, 72 h; outline: as §1
[15] = system: BJ; assay: Cytostatic activity against human BJ cells after 72 hrs by MTT assay; type: ADME, cell-based; outline: as §1
[16] = system: CCRF-CEM; assay: Induction of apoptosis in human CCRF-CEM cells assessed as apoptotic cells at IC50 after 24 hrs by propidium iodide staining-based flow cytometry; type: functional
Outline: (§2)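 Cells were then fixed in 70% ethanol, washed in hypotonic citrate buffer, treated with RNase (50 µg/mL) and stained with propidium iodide. Flow cytometry used a 488 nm laser. Apoptosis was scored as the percentage of particles with propidium content below G0/G1.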

[17] = system: CCRF-CEM; assay: Induction of apoptosis in human CCRF-CEM cells assessed as apoptotic cells at 5 times IC50 after 24 hrs by propidium iodide staining-based flow cytometry; type: functional; outline: as §2
[18] = system: CCRF-CEM; assay: Cell cycle arrest in human CCRF-CEM cells assessed as accumulation at G0/G1 phase at 5 times IC50 after 24 hrs by propidium iodide staining-based flow cytometry; type: functional; outline: as §2
[19] = system: CCRF-CEM; assay: Cell cycle arrest in human CCRF-CEM cells assessed as accumulation at S phase at IC50 after 24 hrs by propidium iodide staining-based flow cytometry; type: functional; outline: as §2
[20] = system: CCRF-CEM; assay: Cell cycle arrest in human CCRF-CEM cells assessed as accumulation at S phase at 5 times IC50 after 24 hrs by propidium iodide staining-based flow cytometry; type: functional; outline: as §2
[21] = system: CCRF-CEM; assay: Cell cycle arrest in human CCRF-CEM cells assessed as accumulation at G2/M phase at IC50 after 24 hrs by propidium iodide staining-based flow cytometry; type: functional; outline: as §2
[22] = system: CCRF-CEM; assay: Cell cycle arrest in human CCRF-CEM cells assessed as accumulation at G2/M phase at 5 times IC50 after 24 hrs by propidium iodide staining-based flow cytometry; type: functional; outline: as §2
[23] = system: CCRF-CEM; assay: Induction of apoptosis in human CCRF-CEM cells assessed as mitotic cells at IC50 after 24 hrs by pH3Ser10+ labeling-based flow cytometry; type: functional
[24] = system: CCRF-CEM; assay: Induction of apoptosis in human CCRF-CEM cells assessed as mitotic cells at 5 times IC50 after 24 hrs by pH3Ser10+ labeling-based flow cytometry; type: functional
[25] = system: CCRF-CEM; assay: Induction of apoptosis in human CCRF-CEM cells assessed as inhibition of DNA synthesis at IC50 after 24 hrs by propidium iodide/BrdU staining by flow cytometry; type: functional; parameters: scale not given: the % may be the effect or the level left
[26] = system: CCRF-CEM; assay: Induction of apoptosis in human CCRF-CEM cells assessed as inhibition of DNA synthesis at 5 times IC50 after 24 hrs by propidium iodide/BrdU staining by flow cytometry; type: functional; parameters: scale not given: the % may be the effect or the level left
[27] = system: Enterococcus faecalis; assay: Antimicrobial activity against Enterococcus faecalis CCM 4224 up to 200 uM after 24 to 48 hrs by broth microdilution method; type: functional, organism-based
[28] = system: Staphylococcus aureus; assay: Antimicrobial activity against Staphylococcus aureus CCM 3953 up to 200 uM after 24 to 48 hrs by broth microdilution method; type: functional, organism-based
[29] = system: Pseudomonas aeruginosa; assay: Antimicrobial activity against Pseudomonas aeruginosa CCM 395 up to 200 uM after 24 to 48 hrs by broth microdilution method; type: functional, organism-based
[30] = system: Staphylococcus haemolyticus; assay: Antimicrobial activity against methicillin-resistant Staphylococcus haemolyticus A1/16568 up to 200 uM after 24 to 48 hrs by broth microdilution method; type: functional, organism-based
[31] = system: Pseudomonas aeruginosa; assay: Antimicrobial activity against multidrug-resistant Pseudomonas aeruginosa A/16575 up to 200 uM after 24 to 48 hrs by broth microdilution method; type: functional, organism-based
[32] = system: Pichia kudriavzevii; assay: Antifungal activity against Candida crusei up to 200 uM after 24 to 48 hrs by broth microdilution method; type: functional, organism-based
[33] = system: Candida tropicalis; assay: Antifungal activity against Candida tropicalis up to 200 uM after 24 to 48 hrs by broth microdilution method; type: functional, organism-based
[34] = system: Candida parapsilosis; assay: Antifungal activity against Candida parapsilosis up to 200 uM after 24 to 48 hrs by broth microdilution method; type: functional, organism-based
[35] = Metal chelating activity of the compound assessed as formation of Co2+ complex by UV-vis spectrometry; type: physicochemical
[36] = Metal chelating activity of the compound assessed as formation of Cu2+ complex by UV-vis spectrometry; type: physicochemical
[37] = Metal chelating activity of the compound assessed as formation of Fe3+ complex by UV-vis spectrometry; type: physicochemical
[38] = Metal chelating activity of the compound assessed as formation of Ni2+ complex by UV-vis spectrometry; type: physicochemical
[39] = Metal chelating activity of the compound assessed as formation of Ca2+ complex by UV-vis spectrometry; type: physicochemical
[40] = Metal chelating activity of the compound assessed as formation of Mg2+ complex by UV-vis spectrometry; type: physicochemical
[41] = Metal chelating activity of the compound assessed as formation of Fe2+ complex by UV-vis spectrometry; type: physicochemical
[42] = Metal chelating activity of the compound assessed as formation of Cr3+ complex by UV-vis spectrometry; type: physicochemical
[43] = system: Nucleic Acid; assay: Binding affinity to DNA (unknown origin) assessed as DNA intercalation by UV-visible spectrophotometry; type: nucleic-acid assay
[44] = system: Nucleic Acid; assay: Binding affinity to DNA (unknown origin) assessed as DNA intercalation by UV-visible spectrophotometry in presence of Cu2+; type: nucleic-acid assay

In the case of `Cc1ccc(O)c(/C=N/NC(=O)c2ccc3c4c(ccc3c2)N2Cc3c(ccc5cc(C(=O)N/N=C/c6cc(C)ccc6O)ccc35)N(C4)C2)c1`, the Activity [1] was “Active”, the Activity [2] was “Active” and the Activity [3] was “Active”. The “Ratio IC50” value [4] was 0.1, the “Ratio IC50” value [5] was 0.5 and the “Ratio IC50” value [6] was 0.9. For the same compound, the “Ratio IC50” value [7] was 0.9, the “Ratio IC50” value [8] was 0.8 and the “Ratio IC50” value [9] was 1.1. It also gave a pIC50 [10] of 6.24, a pIC50 [11] of 5.27 and a pIC50 [12] of 5.94. It also gave a pIC50 [13] of 6.27, a pIC50 [14] of 6.21 and a pIC50 [15] of 6.16. It also gave an Activity [16] of 14.09%, an Activity [17] of 54.07% and an Activity [18] of 38.43%. It also gave an Activity [19] of 44.83%, an Activity [20] of 46.78% and an Activity [21] of 14.65%. It also gave an Activity [22] of 14.79%, an Activity [23] of 1.04% and an Activity [24] of 0.22%. The Activity [25] was 38.67%, the Activity [26] was 5.17% and the Activity [27] was “inactive”. The Activity [28] was “inactive”, the Activity [29] was “inactive” and the Activity [30] was “inactive”. The Activity [31] was “inactive”, the Activity [32] was “inactive” and the Activity [33] was “inactive”. The Activity [34] was “inactive”, the Activity [35] was “Active” and the Activity [36] was “Active”. For the same compound, the Activity [37] was “Active”, the Activity [38] was “Active” and the Activity [39] was “Not Active”. The Activity [40] was “Not Active”, the Activity [41] was “Not Active” and the Activity [42] was “Not Active”. For the same compound, the Activity [43] was “inactive” and the Activity [44] was “Active”.
In the case of `O=C(N/N=C/c1cc(O)ccc1O)c1ccc2c3c(ccc2c1)N1Cc2c(ccc4cc(C(=O)N/N=C/c5cc(O)ccc5O)ccc24)N(C3)C1`, the Activity [1] was “Active”, the Activity [2] was “Active” and the Activity [3] was “Active”. For the same compound, the “Ratio IC50” value [4] was 1.4, the “Ratio IC50” value [5] was 8 and the “Ratio IC50” value [6] was 20.9. The “Ratio IC50” value [7] was 20.9, the “Ratio IC50” value [8] was 9.1 and the “Ratio IC50” value [9] was 29. The pIC50 [10] was 7.22, the pIC50 [11] was 5.59 and the pIC50 [12] was 6.59. It also gave a pIC50 [13] of 6.77, a pIC50 [14] of 6.41 and a pIC50 [15] of 5.18. It also gave an Activity [16] of 3.99%, an Activity [17] of 9.74% and an Activity [18] of 21.32%. For the same compound, the Activity [19] was 44.72%, the Activity [20] was 58.22% and the Activity [21] was 17.9%. It also gave an Activity [22] of 20.46%, an Activity [23] of 2.34% and an Activity [24] of 2.39%. The Activity [25] was 50.15%, the Activity [26] was 55.96% and the Activity [27] was “inactive”. For the same compound, the Activity [28] was “inactive”, the Activity [29] was “inactive” and the Activity [30] was “inactive”. For the same compound, the Activity [31] was “inactive”, the Activity [32] was “inactive” and the Activity [33] was “inactive”. For the same compound, the Activity [34] was “inactive”, the Activity [35] was “Active” and the Activity [36] was “Active”. The Activity [37] was “Active”, the Activity [38] was “Active” and the Activity [39] was “Not Active”. The Activity [40] was “Not Active”, the Activity [41] was “Not Active” and the Activity [42] was “Not Active”. For the same compound, the Activity [43] was “inactive” and the Activity [44] was “Active”.
